# Experiments:
# rhMMP-12 = rhMMP-12 (Homo sapiens, UniProt P39900); test: MMP affinity determination; assay type: biochemical
# In short: (§1)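 Inhibition constants were derived from the kinetic effect of the test compound on MMP cleavage of the fluorogenic substrate Mca-Lys-Pro-Leu-Gly-Leu-Dpa-Ala-Arg-NH2. Conditions: 50 mM Tris/HCl pH 6.8, 10 mM CaCl2, 25 °C, with 0.2–0.5 nM enzyme. […] Fluorescence was monitored, and Ki was obtained by the Horovitz–Levitzki method.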
# MMP-12 = MMP-12 (Mus musculus, UniProt P34960); test: 99mTc-AGA-2 binding specificity; settings: co-incubation with 500-fold molar excess, P < 0.001
# Sequence of MMP-12 (P34960 110-473): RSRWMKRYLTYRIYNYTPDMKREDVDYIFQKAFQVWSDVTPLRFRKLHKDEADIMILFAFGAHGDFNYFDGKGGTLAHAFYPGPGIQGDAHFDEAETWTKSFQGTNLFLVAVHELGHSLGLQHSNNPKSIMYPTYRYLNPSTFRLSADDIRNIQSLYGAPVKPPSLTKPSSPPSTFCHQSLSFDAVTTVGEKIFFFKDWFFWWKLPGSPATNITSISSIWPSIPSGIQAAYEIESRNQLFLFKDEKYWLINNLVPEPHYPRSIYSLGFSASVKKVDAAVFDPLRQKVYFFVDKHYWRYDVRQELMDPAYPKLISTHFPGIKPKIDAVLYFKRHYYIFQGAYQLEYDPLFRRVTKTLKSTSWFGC
# In short: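 Tissues came from Apoe−/− mice given angiotensin II (1,000 ng/kg/min) by subcutaneous minipump for 4 weeks. Tracer binding was compared in aneurysmal aorta and in normal-size infrarenal aorta, with or without MMP inhibitors.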
# rhMMP-7 = molecular target: T1, rhMMP-7 (Homo sapiens, UniProt P09237); test: MMP affinity determination; assay type: biochemical; settings: relative to CGA
# T1 sequence (P09237 95-267): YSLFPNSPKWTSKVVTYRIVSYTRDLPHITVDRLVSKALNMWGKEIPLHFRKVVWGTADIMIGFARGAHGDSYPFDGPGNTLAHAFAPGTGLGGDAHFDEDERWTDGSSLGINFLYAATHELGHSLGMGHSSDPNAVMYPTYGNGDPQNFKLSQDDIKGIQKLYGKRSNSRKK
# In short: as §1
# Sequence of rhMMP-12 (P39900 106-470): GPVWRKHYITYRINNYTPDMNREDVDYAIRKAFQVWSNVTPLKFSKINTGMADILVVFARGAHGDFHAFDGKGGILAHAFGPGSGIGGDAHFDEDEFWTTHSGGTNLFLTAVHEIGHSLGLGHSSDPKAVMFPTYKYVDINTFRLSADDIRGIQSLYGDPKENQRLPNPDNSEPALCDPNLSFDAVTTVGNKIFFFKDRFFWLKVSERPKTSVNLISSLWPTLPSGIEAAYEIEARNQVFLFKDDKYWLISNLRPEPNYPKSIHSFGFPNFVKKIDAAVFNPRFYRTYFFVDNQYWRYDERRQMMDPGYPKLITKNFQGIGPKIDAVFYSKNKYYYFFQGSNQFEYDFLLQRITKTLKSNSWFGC
smiles,measurement,setting,value
CC(C)C[C@H]1C(=O)N[C@H](C(=O)O)Cc2ccc(cc2)OCCC[C@@H]1C(=O)NO [CGA],selectivity for rhMMP-12 relative to rhMMP-13,rhMMP-12; against rhMMP-13,28 folds
"CNC(=O)[C@H](Cc1c[nH]c2ccccc12)NC(=O)[C@@H](CC(=O)NO)CC(C)C [GM6001, reference compound]",effect on 99mTc-AGA-2 binding to AAA tissue,MMP-12,significantly reduced
CC(C)C[C@H](CC(=O)NO)C(=O)N[C@@H](Cc1ccccc1)C(=O)O [AGA],drop in potency for MMP-12 on ring opening from cyclic CGA to acyclic AGA,rhMMP-12; relative to CGA,10 fold
same,drop in potency for MMP-7 on ring opening from cyclic CGA to acyclic AGA,rhMMP-7,10 fold
same,effect on 99mTc-AGA-2 binding to AAA tissue,MMP-12,significantly reduced
CC(C)C[C@H]1C(=O)N[C@H](C(=O)N[C@@H](CCC(=O)O)C(=O)O)Cc2ccc(cc2)OCCC[C@@H]1C(=O)NO [CGA-1],selectivity for rhMMP-12 relative to rhMMP-7,rhMMP-12; against rhMMP-7,at least 12 folds
